Measured values from ChEMBL document CHEMBL4257478, “Design, synthesis and evaluation of (R)-3-(7-(methyl(7H-pyrrolo[2,3-d]pyrimidin-4-yl)amino)-5-azaspiro[2.4]heptan-5-yl)-3-oxopropanenitrile as a JAK1-selective inhibitor” (Medchemcomm, 2018).

Legend:
[1] = biological target: Voltage-gated inwardly rectifying potassium channel KCNH2 (Homo sapiens, UniProt Q12809); assay: Inhibition of human ERG expressed in HEK293 cells after 5 mins by automated planar patch clamp method; format: cell-based
[2] = biological target: T1, Tyrosine-protein kinase JAK2 (Homo sapiens, UniProt O60674); assay: Inhibition of human JAK2 at 10 uM using KTFCGTPEYLAPEVRREPRILSEEEQEMFRDFDYIADWC as substrate after 40 mins in presence of [gamma-33P-ATP] by scintillation counting method relative to control
T1 sequence (O60674 whole entry): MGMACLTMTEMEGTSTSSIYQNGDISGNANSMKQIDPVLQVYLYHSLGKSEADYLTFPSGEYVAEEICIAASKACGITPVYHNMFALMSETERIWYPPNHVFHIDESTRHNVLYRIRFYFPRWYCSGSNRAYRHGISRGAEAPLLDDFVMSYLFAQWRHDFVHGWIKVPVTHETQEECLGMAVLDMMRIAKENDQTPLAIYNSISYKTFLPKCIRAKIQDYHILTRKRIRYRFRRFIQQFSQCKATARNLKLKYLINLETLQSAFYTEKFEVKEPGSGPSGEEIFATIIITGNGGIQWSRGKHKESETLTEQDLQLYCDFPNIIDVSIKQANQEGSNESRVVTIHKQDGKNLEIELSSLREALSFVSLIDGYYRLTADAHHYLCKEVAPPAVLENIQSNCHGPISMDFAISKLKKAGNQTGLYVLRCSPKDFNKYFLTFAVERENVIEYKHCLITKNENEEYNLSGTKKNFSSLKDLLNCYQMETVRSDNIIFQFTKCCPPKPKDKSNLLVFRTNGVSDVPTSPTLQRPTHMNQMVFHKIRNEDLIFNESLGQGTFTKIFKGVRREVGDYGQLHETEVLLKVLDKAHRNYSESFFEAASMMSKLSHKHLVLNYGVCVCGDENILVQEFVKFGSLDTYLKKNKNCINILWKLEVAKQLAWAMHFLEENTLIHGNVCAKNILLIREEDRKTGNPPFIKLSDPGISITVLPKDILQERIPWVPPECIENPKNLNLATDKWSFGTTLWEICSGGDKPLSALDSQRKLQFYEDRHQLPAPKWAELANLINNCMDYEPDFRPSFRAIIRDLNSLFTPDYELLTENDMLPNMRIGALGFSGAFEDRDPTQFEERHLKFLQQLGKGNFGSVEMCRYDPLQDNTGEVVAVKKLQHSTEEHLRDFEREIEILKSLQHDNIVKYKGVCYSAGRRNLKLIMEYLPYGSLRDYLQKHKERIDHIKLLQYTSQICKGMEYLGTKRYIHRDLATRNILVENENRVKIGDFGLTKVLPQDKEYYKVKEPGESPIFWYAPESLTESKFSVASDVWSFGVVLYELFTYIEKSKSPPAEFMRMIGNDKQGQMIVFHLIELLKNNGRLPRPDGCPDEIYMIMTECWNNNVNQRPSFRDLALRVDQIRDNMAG

[3] = Cmax in Sprague-Dawley rat at 10 mg/kg, po after 0.25 to 24 hrs by LC-MS/MS method; format: ADME, organism-based; design: dose 10 mg/kg, route oral; details: in vivo
In short: (§1)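 Male Sprague Dawley rats, 7-8 weeks old, n=4 per group. IV dose 5 mg/kg free base in 10% ethanol/90% PEG400; oral dose 10 mg/kg as corn oil suspension after 16 h fast. Blood taken 0.08-24 h (IV) or 0.25-24 h (PO). Plasma diluted in acetonitrile with internal standard, analysed by LC-MS/MS, parameters by non-compartmental analysis.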

[4] = Half life in Sprague-Dawley rat at 10 mg/kg, po after 0.25 to 24 hrs by LC-MS/MS method; format: ADME, organism-based; details: in vivo; in short: as §1
Rattus norvegicus [5] = assay: AUC (0 to infinity) in Sprague-Dawley rat at 10 mg/kg, po after 0.25 to 24 hrs by LC-MS/MS method; format: ADME, organism-based; design: dose 10 mg/kg, route oral, time infinity; details: in vivo; in short: as §1
Rattus norvegicus [6] = assay: AUC (0 to t) in Sprague-Dawley rat at 10 mg/kg, po after 0.25 to 24 hrs by LC-MS/MS method; format: ADME, organism-based; design: time lower 0.25 hr, dose 10 mg/kg, time upper 24 hr, route oral; details: in vivo; in short: as §1
[7] = MRT in Sprague-Dawley rat at 10 mg/kg, po after 0.25 to 24 hrs by LC-MS/MS method; format: ADME, organism-based; details: in vivo; in short: as §1
[8] = Oral bioavailability in Sprague-Dawley rat at 10 mg/kg after 0.25 to 24 hrs by LC-MS/MS method; format: ADME, organism-based; details: in vivo
In short: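 Male Sprague Dawley rats, 7–8 weeks old, n=4, fasted 16 h. Free base given at 10 mg/kg po as a corn oil suspension (5 mL/kg); a 5 mg/kg iv arm used 10% ethanol/90% PEG400. Plasma sampled 0.25–24 h, acetonitrile-precipitated with internal standard, and measured by LC-MS/MS. Parameters derived by non-compartmental analysis.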

[9] = Half life in Sprague-Dawley rat at 5 mg/kg, iv after 0.08 to 24 hrs by LC-MS/MS method; format: ADME, organism-based; details: in vivo; in short: as §1
Rattus norvegicus [10] = assay: AUC (0 to infinity) in Sprague-Dawley rat at 5 mg/kg, iv after 0.08 to 24 hrs by LC-MS/MS method; format: ADME, organism-based; design: dose 5 mg/kg, time infinity, route intravenous; details: in vivo; in short: as §1
Rattus norvegicus [11] = assay: AUC (0 to t) in Sprague-Dawley rat at 5 mg/kg, iv after 0.08 to 24 hrs by LC-MS/MS method; format: ADME, organism-based; design: time upper 24 hr, time lower 0.08 hr, dose 5 mg/kg, route intravenous; details: in vivo; in short: as §1
[12] = MRT in Sprague-Dawley rat at 5 mg/kg, iv after 0.08 to 24 hrs by LC-MS/MS method; format: ADME, organism-based; details: in vivo; in short: as §1
Rattus norvegicus [13] = assay: Antiarthritic activity in adjuvant-induced SPF LEW/SsNSlc rat arthritis model assessed as paw thickness at 5 mg/kg, po qd measured on 14 days; format: functional
In short: (§2)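 Lewis rats were 10 weeks old after 2 weeks acclimation. Immunized s.c. at the tail base with 0.1 mL complete Freund's adjuvant containing 10 mg/mL heat-killed mycobacterium. From day 12 post-immunization (day 1), n=10 per group, oral dosing once daily for 14 days, vehicle corn oil. Clinical score and hind paw measured twice weekly.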

Rattus norvegicus [14] = assay: Antiarthritic activity in adjuvant-induced SPF LEW/SsNSlc rat arthritis model assessed as paw thickness at 10 mg/kg, po qd measured on day 14; format: functional; in short: as §2
Rattus norvegicus [15] = assay: Antiarthritic activity in adjuvant-induced SPF LEW/SsNSlc rat arthritis model assessed as paw thickness at 20 mg/kg, po qd measured on day 14; format: functional; in short: as §2
[16] = biological target: Tyrosine-protein kinase JAK1 (Homo sapiens, UniProt P23458); assay: Inhibition of human JAK1 using GEEPLYWSFPAKKK as substrate after 40 mins in presence of [gamma-33P-ATP] by scintillation counting method
Chain of Tyrosine-protein kinase JAK1 (P23458 whole entry): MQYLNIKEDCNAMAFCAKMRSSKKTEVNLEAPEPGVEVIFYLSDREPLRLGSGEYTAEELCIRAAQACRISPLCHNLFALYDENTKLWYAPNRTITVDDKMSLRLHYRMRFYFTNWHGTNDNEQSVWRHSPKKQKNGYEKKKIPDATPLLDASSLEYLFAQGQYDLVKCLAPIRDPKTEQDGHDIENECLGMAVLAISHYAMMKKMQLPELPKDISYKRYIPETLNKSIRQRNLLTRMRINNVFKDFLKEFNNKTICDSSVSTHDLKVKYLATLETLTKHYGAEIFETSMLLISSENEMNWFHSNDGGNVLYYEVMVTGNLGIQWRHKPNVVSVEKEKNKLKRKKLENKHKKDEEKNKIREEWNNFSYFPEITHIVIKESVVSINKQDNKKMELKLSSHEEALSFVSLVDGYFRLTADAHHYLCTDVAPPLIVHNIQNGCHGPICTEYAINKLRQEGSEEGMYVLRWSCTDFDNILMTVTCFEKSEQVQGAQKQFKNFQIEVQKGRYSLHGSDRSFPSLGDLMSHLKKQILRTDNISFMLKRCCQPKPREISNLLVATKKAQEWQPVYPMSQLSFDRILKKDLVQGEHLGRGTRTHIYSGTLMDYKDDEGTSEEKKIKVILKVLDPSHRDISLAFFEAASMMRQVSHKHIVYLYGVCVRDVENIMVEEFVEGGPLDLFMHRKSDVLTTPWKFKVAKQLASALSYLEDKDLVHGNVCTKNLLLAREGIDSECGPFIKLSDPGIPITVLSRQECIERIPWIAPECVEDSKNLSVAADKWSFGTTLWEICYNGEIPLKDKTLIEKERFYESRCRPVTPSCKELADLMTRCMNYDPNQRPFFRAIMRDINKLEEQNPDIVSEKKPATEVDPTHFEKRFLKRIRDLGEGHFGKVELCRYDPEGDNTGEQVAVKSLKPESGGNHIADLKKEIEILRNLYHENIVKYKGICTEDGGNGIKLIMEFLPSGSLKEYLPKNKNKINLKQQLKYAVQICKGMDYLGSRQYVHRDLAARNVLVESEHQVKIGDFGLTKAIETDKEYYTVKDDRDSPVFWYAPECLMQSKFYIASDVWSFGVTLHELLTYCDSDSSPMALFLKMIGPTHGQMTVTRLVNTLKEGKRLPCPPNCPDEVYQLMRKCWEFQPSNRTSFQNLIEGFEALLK

[17] = biological target: T1, Tyrosine-protein kinase JAK2; assay: Inhibition of human JAK2 using KTFCGTPEYLAPEVRREPRILSEEEQEMFRDFDYIADWC as substrate after 40 mins in presence of [gamma-33P-ATP] by scintillation counting method

Chain of Voltage-gated inwardly rectifying potassium channel KCNH2 (Q12809 whole entry): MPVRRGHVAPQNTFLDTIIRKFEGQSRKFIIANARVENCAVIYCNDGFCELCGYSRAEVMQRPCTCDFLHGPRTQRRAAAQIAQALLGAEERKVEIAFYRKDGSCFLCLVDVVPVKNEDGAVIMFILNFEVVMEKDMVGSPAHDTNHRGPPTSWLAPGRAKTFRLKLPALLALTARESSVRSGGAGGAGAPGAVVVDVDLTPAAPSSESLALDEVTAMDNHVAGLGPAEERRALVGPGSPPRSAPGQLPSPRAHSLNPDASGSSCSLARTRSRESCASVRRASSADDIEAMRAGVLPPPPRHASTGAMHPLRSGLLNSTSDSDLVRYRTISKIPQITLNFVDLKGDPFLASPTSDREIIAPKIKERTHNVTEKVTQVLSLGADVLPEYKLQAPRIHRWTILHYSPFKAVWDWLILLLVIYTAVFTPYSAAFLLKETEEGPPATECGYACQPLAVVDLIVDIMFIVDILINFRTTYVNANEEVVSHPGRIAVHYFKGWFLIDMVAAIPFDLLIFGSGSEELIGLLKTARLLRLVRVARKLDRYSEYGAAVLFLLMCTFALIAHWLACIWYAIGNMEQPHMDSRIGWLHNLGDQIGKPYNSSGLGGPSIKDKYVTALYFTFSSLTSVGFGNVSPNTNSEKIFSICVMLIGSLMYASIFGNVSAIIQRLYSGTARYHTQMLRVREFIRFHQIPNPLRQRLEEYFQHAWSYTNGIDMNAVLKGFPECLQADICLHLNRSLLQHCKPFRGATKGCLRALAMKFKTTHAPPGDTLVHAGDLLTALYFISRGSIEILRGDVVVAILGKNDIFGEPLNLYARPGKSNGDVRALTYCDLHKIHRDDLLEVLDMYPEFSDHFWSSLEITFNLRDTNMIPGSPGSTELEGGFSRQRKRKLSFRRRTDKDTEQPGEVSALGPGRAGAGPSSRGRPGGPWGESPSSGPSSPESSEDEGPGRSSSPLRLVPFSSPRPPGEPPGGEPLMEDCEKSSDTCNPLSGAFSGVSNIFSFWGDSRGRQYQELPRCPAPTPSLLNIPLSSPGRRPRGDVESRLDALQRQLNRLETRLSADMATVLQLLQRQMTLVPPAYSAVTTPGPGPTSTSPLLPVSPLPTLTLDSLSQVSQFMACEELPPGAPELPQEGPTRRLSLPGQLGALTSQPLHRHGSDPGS

SMILES	IC50 [1] [nM]	inhibition at 10 µM [2] [%]	Cmax [3] [ng/mL]	half-life [4] [h]	AUC (Rattus norvegicus [5]) [ng·h/mL]	AUCt (Rattus norvegicus [6]) [ng·h/mL]	MRT [7] [h]	bioavailability [8] [%]	half-life [9] [h]	AUC (Rattus norvegicus [10]) [ng·h/mL]	AUCt (Rattus norvegicus [11]) [ng·h/mL]	MRT [12] [h]	Activity (Rattus norvegicus [13]) [mm]	Activity (Rattus norvegicus [14]) [mm]	Activity (Rattus norvegicus [15]) [mm]	IC50 [16] [nM]	IC50 [17] [nM]
CN(c1ncnc2[nH]ccc12)[C@H]1CN(C(=O)CC#N)CC12CC2	120000	90	1000	2.1	2100	1900	3.1	110	1.2	920	900	1.1	10.33	10.21	10.2		
CCS(=O)(=O)N1C[C@H](N(C)c2ncnc3[nH]ccc23)C2(CC2)C1																7.2	180
